Laboratory results published in article PMC4489158 (Biochemistry, 2009).
One block for each compound: values may come before it.

Legend:
[1] = tested on: γ-secretase cleavage of APLP1 (APLP1 ICD production); experiment: ICD in vitro generation; assay type: biochemical, human; conditions: for effect on ICD production from APLP1: tested between 100 and 500 µM
[2] = tested on: γ-secretase processing of APP (APP CTFs); experiment: CTF accumulation in intact CHO cells expressing APP-His; assay type: cell-based, Chinese hamster; conditions: overnight (14 h)
Method in brief: (§1)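 CHO cells stably expressing full-length human His-tagged APP or APLP1 (zeocin selection) were grown to confluence in six-well plates, then treated overnight (~14 h) with test compound or vehicle. Cells were lysed in NP-40 buffer with protease inhibitors. Equal protein (BCA) was immunoblotted with TetraHis antibody and ECL. CTF bands were quantified as fold over vehicle, with at least three measurements, and significance was assessed by two-way ANOVA.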

[3] = tested on: γ-secretase processing of APLP1 (APLP1 CTFs); experiment: CTF accumulation in intact CHO cells expressing APLP1-His; assay type: cell-based, Chinese hamster; conditions: overnight (14 h)
Method in brief: as §1

[4] = target: γ-secretase cleavage of APP (APP ICD production) (Cricetulus griseus, UniProt A0A061HTR1+A0A061IL97+A0A8C2QG42+G3HNF2); experiment: ICD in vitro generation; assay type: biochemical, human; conditions: for concentration at which APP ICD production is decreased: microsomes; for effect on ICD production from APP: tested between 100 and 500 µM
[5] = target: γ-secretase cleavage of APLP2 (APLP2 ICD production) (Cricetulus griseus, UniProt A0A061HTR1+A0A061IL97+A0A8C2QG42+G3HNF2); experiment: ICD in vitro generation; assay type: biochemical, human; conditions: for effect on ICD production from APLP2: tested between 100 and 500 µM
[6] = cited from earlier work
[7] = tested on: γ-secretase (Aβ42, Aβ38, Aβ40 production); conditions: cited from earlier work

Compound: C[C@H](NC(=O)Cc1cc(F)cc(F)c1)C(=O)NC(C(=O)OC(C)(C)C)c1ccccc1 (stereo partly drawn) [DAPT, N-[N-(3,5-difluoro-phenacetyl)-l-alanyl]-S-phenylglycine tert-butyl ester]
IC50 ([1]; read-out: IC50 of γ-secretase processing of APLP1 (ICD production)): 0.0957 µM

concentration at which APP ICD production is decreased [4]: ≥ 100 µM
inhibition at 500 µM ([4]; read-out: reduction of APP ICDs): 70 to 75%
concentration at which APLP2 ICD production is decreased ([5]; microsomes): ≥ 100 µM
inhibition at 500 µM ([5]; read-out: reduction of APLP2 ICDs): 70 to 75%
Compound: CC(C(=O)O)c1cccc(Oc2cc(Cl)cc(Cl)c2)c1 (centres unmarked) [FT-9, 2-[3-(3,5-dichlorophenoxy)phenyl]propanoic acid]
concentration causing accumulation of APP CTFs [2]: ≥ 5 µM
concentration required to cause a 2-fold increase in APP CTFs [2]: 3.4 ± 0.4 µM
reduction of APLP1 ICDs ([1]; 500 µM, highest concentration tested): ~ 38%
concentration at which APLP1 ICD production is decreased ([1]; microsomes): ≥ 100 µM
concentration causing significant accumulation of APLP1 CTFs [3]: ≥ 20 µM
concentration required to cause a 2-fold increase in APLP1 CTFs [3]: 25.7 ± 8.9 µM

Compound: C[C@@H](C(=O)O)c1ccc(-c2ccccc2)c(F)c1 [R-flurbiprofen, 2-(3-fluoro-4-phenylphenyl)propanoate]
effect on ICD production from APLP1 [1]: unaffected
brain penetrance [6]: poor
concentration at which APP ICD production is decreased [4]: ≥ 400 µM
effect on ICD production from APP [4]: weakly inhibited
effect on ICD production from APLP2 [5]: weak inhibitory effect
effect on Aβ38 levels [7]: increase
effect on Aβ42 levels [7]: reducing

Compound: C[C@H](NC(=O)Cc1cc(F)cc(F)c1)C(=O)N[C@H]1N=C(c2ccccc2)c2ccccc2N(C)C1=O [compound E, (2S)-2-{[(3,5-Difluorophenyl)acetyl]amino}-N-[(3S)-1-methyl-2-oxo-5-phenyl-2,3-dihydro-1H-1,4-benzodia-zepin-3-yl]propanamide]
concentration needed for a 2-fold increase in CTF band signal, APP [2]: 0.27 ± 0.01 nM
concentration needed for a 2-fold increase in CTF band signal, APLP1 [3]: 0.24 ± 0.22 nM

Compound: propan-2-yl 2-[4-(4-chlorobenzoyl)phenoxy]-2-ethylpropanoate [fenofibrate]
effect on ICD production from APLP1 [1]: unaffected
effect on ICD production from APP [4]: unaffected
effect on ICD production from APLP2 [5]: unaffected
effect on level of production of Aβ38 [7]: reduces
effect on level of production of Aβ42 [7]: increases
effect on levels of Aβ40 [7]: almost unchanged
